The source of these data is ChEMBL document CHEMBL1212742 (2010).

What all share (assay type): functional
In assay [1] the test system is Mycobacterium tuberculosis. Put plainly: Antimicrobial activity against Mycobacterium tuberculosis NJT210GCC harboring embB406 GGC-GCC(Gly-Ala) mutation in embB gene after 4 weeks. In outline:
(§1)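 Isogenic embB mutants made by allelic exchange in strain 210. PCR-built fragments carried the codon of interest; double-crossover colonies were screened by molecular beacon assay and confirmed by direct embB sequencing. MICs of EMB, INH and RIF were determined by radiometric Bactec 460TB and 7H10 agar proportion, alongside parent 210.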

The subject of assay [2] is Mycobacterium tuberculosis. Put plainly: Antimicrobial activity against Mycobacterium tuberculosis 8C5 harboring embC13 CGG-CTG(Arg-Leu) mutation in embCAB gene after 4 weeks by Bactec 460TB method. The method, boiled down: (§2)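 EMB MIC by radiometric Bactec 460TB liquid method for clones from strain 210. The clones were selected on 7H10 containing 8, 16 or 32 µg/ml EMB final (~10^9 cells plated, 37°C, 4 weeks), then subcultured in 7H9 without EMB before MIC testing. embCAB was genotyped.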

The test system of assay [3] is Mycobacterium tuberculosis. Put plainly: Antimicrobial activity against Mycobacterium tuberculosis 16C7 harboring embB445 CAG-CGG(Gln-Arg) mutation in embCAB gene after 4 weeks by Bactec 460TB method. The method, boiled down:
as §2

In assay [4] the test system is Mycobacterium tuberculosis. Put plainly: Antimicrobial activity against Mycobacterium tuberculosis NJT210TCC harboring embB406 GGC-TCC(Gly-Ser) mutation in embB gene after 4 weeks. The method, boiled down: as §1
Assay [5] deals with Mycobacterium tuberculosis. Put plainly: Antimicrobial activity against Mycobacterium tuberculosis 32C5 harboring embB324 GGC-CGC(Gly-Arg) mutation in embCAB gene after 4 weeks by Bactec 460TB method. In outline:
as §2

For assay [6], the system named is Mycobacterium tuberculosis. Put plainly: Antimicrobial activity against Mycobacterium tuberculosis 16C11 harboring embB397 CCG-TCG(Pro-Ser) mutation in embCAB gene after 4 weeks by 7H agar proportion method. In outline:
(§3)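 EMB MIC by 7H10 agar proportion for clones selected from M. tuberculosis strain 210. About 10^9 cells from liquid culture (OD600 ~1.5, resuspended in 7H9) were plated on 7H10 with EMB at 8, 16 or 32 µg/ml final, incubated 37°C for 4 weeks. Colonies were subcultured in EMB-free 7H9 before testing, and embCAB was genotyped.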

In assay [7] the test system is Mycobacterium tuberculosis. Put plainly: Antimicrobial activity against Mycobacterium tuberculosis NJT210TGC harboring embB406 GGC-TGC(Gly-Cys) mutation in embB gene after 4 weeks. In outline: as §1
Assay [8] relates to Mycobacterium tuberculosis. Put plainly: Antimicrobial activity against Mycobacterium tuberculosis 32C1 harboring embB445 CAG-CGG(Gln-Arg) mutation in embCAB gene after 4 weeks by Bactec 460TB method. In outline: as §2
Assay [9] deals with Mycobacterium tuberculosis. Put plainly: Antimicrobial activity against Mycobacterium tuberculosis 8C7 harboring embB445 CAG-CGG(Gln-Arg) mutation in embCAB gene after 4 weeks by Bactec 460TB method. The method, boiled down:
as §2

In assay [10] the test system is Mycobacterium tuberculosis. Put plainly: Antimicrobial activity against Mycobacterium tuberculosis 8C7 harboring embB445 CAG-CGG(Gln-Arg) mutation in embCAB gene after 4 weeks by 7H agar proportion method. In outline: as §3
Assay [11] deals with Mycobacterium tuberculosis. Put plainly: Antimicrobial activity against Mycobacterium tuberculosis 32C5 harboring embB324 GGC-CGC(Gly-Arg) mutation in embCAB gene after 4 weeks by 7H agar proportion method. In outline:
as §3

For assay [12], the system named is Mycobacterium tuberculosis. Put plainly: Antimicrobial activity against Mycobacterium tuberculosis 16C16 harboring embB1024 GAC-AAC(Asp-Asn) mutation in embCAB gene after 4 weeks by 7H agar proportion method. In outline:
as §3

The subject of assay [13] is Mycobacterium tuberculosis. Put plainly: Antimicrobial activity against Mycobacterium tuberculosis 32C1 harboring embB445 CAG-CGG(Gln-Arg) mutation in embCAB gene after 4 weeks by 7H agar proportion method. The method, boiled down: as §3
The test system of assay [14] is Mycobacterium tuberculosis. Put plainly: Antimicrobial activity against Mycobacterium tuberculosis NJT210GAC harboring embB406 GGC-GAC(Gly-Asp) mutation in embB gene after 4 weeks. In outline:
as §1

In assay [15] the test system is Mycobacterium tuberculosis. Put plainly: Antimicrobial activity against Mycobacterium tuberculosis 8C5 harboring embC13 CGG-CTG(Arg-Leu) mutation in embCAB gene after 4 weeks by 7H agar proportion method. The method, boiled down: as §3
Assay [16] deals with Mycobacterium tuberculosis. Put plainly: Antimicrobial activity against Mycobacterium tuberculosis 16C9 harboring embB497 CAG-CGG(Gln-Arg) mutation in embCAB gene after 4 weeks by Bactec 460TB method. In outline:
as §2

For assay [17], the system named is Mycobacterium tuberculosis. Put plainly: Antimicrobial activity against Mycobacterium tuberculosis NJT210CGG harboring embB497 CAG-CGG(Gln-Arg) mutation in embB gene after 4 weeks. The method, boiled down: as §1
Assay [18] concerns Mycobacterium tuberculosis. Put plainly: Antimicrobial activity against Mycobacterium tuberculosis 32C2 harboring embB497 CAG-CGG(Gln-Arg) mutation in embCAB gene after 4 weeks by Bactec 460TB method. In outline: as §2
The test system of assay [19] is Mycobacterium tuberculosis. Put plainly: Antimicrobial activity against Mycobacterium tuberculosis 16C14 harboring embB445 CAG-CGG(Gln-Arg) mutation in embCAB gene after 4 weeks by 7H agar proportion method. The method, boiled down:
as §3

Assay [20] has as its system Mycobacterium tuberculosis. Put plainly: Antimicrobial activity against Mycobacterium tuberculosis 32C3 harboring embB497 CAG-CGG(Gln-Arg) mutation in embCAB gene after 4 weeks by Bactec 460TB method. In outline:
as §2

For assay [21], the system named is Mycobacterium tuberculosis. Put plainly: Antimicrobial activity against Mycobacterium tuberculosis 16C11 harboring embB397 CCG-TCG(Pro-Ser) mutation in embCAB gene after 4 weeks by Bactec 460TB method. The method, boiled down:
as §2

Assay [22] concerns Mycobacterium tuberculosis. Put plainly: Antimicrobial activity against Mycobacterium tuberculosis harboring mutation in embB306 gene after 4 weeks.
Assay [23] deals with Mycobacterium tuberculosis. Put plainly: Antimicrobial activity against Mycobacterium tuberculosis 32C4 harboring embB497 CAG-CGG(Gln-Arg) mutation in embCAB gene after 4 weeks by Bactec 460TB method.
In assay [24] the test system is Mycobacterium tuberculosis. Put plainly: Antimicrobial activity against Mycobacterium tuberculosis 16C15 harboring embB497 CAG-CGG(Gln-Arg) mutation in embCAB gene after 4 weeks by Bactec 460TB method. In outline: as §2
Assay [25] concerns Mycobacterium tuberculosis. Put plainly: Antimicrobial activity against Mycobacterium tuberculosis 16C16 harboring embB1024 GAC-AAC(Asp-Asn) mutation in embCAB gene after 4 weeks by Bactec 460TB method. In outline: as §2
Assay [26] deals with Mycobacterium tuberculosis. Put plainly: Antimicrobial activity against Mycobacterium tuberculosis 16C14 harboring embB445 CAG-CGG(Gln-Arg) mutation in embCAB gene after 4 weeks by Bactec 460TB method. The method, boiled down:
as §2

≈ marks a conversion by molar mass, not a printed value.

Turning to `CC[C@@H](CO)NCCN[C@@H](CC)CO` [ETHAMBUTOL], the minimal inhibitory concentration (MIC) in assay [1] stood at 7 µg/mL (≈ 34.3 µM); in [2], 4 µg/mL (≈ 19.6 µM); in assay [3], 8 µg/mL (≈ 39.2 µM); in [4], 6 µg/mL (≈ 29.4 µM); in assay [5] it was 8 µg/mL (≈ 39.2 µM); in [6], 8 µg/mL (≈ 39.2 µM). The MIC in [7] is 7 µg/mL (≈ 34.3 µM); in assay [8] it was 2 µg/mL (≈ 9.79 µM); in assay [9], 2 µg/mL (≈ 9.79 µM); in assay [10] it was 4 µg/mL (≈ 19.6 µM); in assay [11], 8 µg/mL (≈ 39.2 µM); in [12] it was 8 µg/mL (≈ 39.2 µM). The MIC in assay [13] worked out at 6 µg/mL (≈ 29.4 µM); in assay [14], 7 µg/mL (≈ 34.3 µM); in [15] it was 8 µg/mL (≈ 39.2 µM); in assay [16], 12 µg/mL (≈ 58.7 µM); in [17], 12 µg/mL (≈ 58.7 µM); in assay [18], 12 µg/mL (≈ 58.7 µM). Also, the MIC in assay [19] is 16 µg/mL (≈ 78.3 µM); in [20] it was 12 µg/mL (≈ 58.7 µM); in [21], 5 µg/mL (≈ 24.5 µM); in assay [22], greater than 20 µg/mL; in [23] it was 4 µg/mL (≈ 19.6 µM); in assay [24] it was 12 µg/mL (≈ 58.7 µM). The MIC was determined as 3 µg/mL (≈ 14.7 µM) in assay [25] and 8 µg/mL (≈ 39.2 µM) in assay [26].

`NNC(=O)c1ccncc1` [ISONIAZID]: the MIC in assay [1], in assay [4], in assay [7], in assay [14] and in [17] was 0.05 µg/mL (≈ 0.365 µM) throughout.

As for `CO[C@H]1/C=C/O[C@@]2(C)Oc3c(C)c(O)c4c(O)c(c(/C=N/N5CCN(C)CC5)c(O)c4c3C2=O)NC(=O)/C(C)=C\C=C\[C@H](C)[C@H](O)[C@@H](C)[C@@H](O)[C@@H](C)[C@H](OC(C)=O)[C@@H]1C` [RIFAMPIN], the MIC in assay [1], in [4], in assay [7], in assay [14] and in assay [17] was 0.05 µg/mL (≈ 0.0608 µM) each time.

Usually MIC stands for the lowest concentration found to suppress growth.
